Experimental data as given in ChEMBL document CHEMBL1139491 (J Med Chem, 2005).

Experiments:
MCF7 [1] = experiment: Tested for cytotoxicity towards MCF-7 cell line (human breast cancer); Not active; type: functional, cell-based
T47D [2] = experiment: Tested for cytotoxicity towards T47D cell line (human breast cancer); Not active; type: functional, cell-based
A549 [3] = experiment: Tested for cytotoxicity towards A549 cell line (human lung carcinoma); Not active; type: functional, cell-based
[4] = biological target: T1, Aryl hydrocarbon receptor (Oryctolagus cuniculus, UniProt O02747); experiment: Binding affinity for aryl hydrocarbon receptor (AhR) of rabbit liver cytosol incubated with 0.2 nM [3H]-TCDD; Antagonist
T1 sequence (O02747 whole entry): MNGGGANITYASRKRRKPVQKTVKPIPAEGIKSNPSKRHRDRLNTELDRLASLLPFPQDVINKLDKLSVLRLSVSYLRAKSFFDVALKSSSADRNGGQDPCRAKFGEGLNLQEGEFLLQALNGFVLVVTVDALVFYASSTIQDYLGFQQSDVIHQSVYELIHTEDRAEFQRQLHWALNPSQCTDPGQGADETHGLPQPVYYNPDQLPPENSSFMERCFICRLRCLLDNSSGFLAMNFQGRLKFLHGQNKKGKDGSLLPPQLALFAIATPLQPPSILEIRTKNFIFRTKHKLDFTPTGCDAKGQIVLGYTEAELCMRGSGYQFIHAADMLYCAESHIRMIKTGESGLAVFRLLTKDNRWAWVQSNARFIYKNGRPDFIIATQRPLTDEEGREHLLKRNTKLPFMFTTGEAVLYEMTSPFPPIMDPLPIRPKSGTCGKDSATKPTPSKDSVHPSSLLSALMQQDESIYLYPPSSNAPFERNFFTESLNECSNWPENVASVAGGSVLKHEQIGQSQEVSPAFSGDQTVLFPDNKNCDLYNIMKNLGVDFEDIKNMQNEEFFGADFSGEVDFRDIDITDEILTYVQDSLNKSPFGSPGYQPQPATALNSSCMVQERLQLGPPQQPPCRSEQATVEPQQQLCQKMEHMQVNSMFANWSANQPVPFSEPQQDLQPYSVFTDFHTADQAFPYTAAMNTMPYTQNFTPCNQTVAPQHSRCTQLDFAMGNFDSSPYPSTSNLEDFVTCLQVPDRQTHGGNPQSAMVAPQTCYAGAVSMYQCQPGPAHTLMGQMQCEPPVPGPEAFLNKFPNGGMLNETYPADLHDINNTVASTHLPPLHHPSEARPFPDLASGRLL
Procedure, shortened: (§1)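 Rabbit liver cytosol incubated with 0.2 nM [3H]-TCDD plus unlabeled ligand at 12 concentrations spanning 0.1 nM to 1 µM. Competitive displacement measured, and IC50 obtained by iterative curve fitting.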

Estrogen receptor [5] = biological target: T2, Estrogen receptor (Homo sapiens, UniProt P03372); experiment: Binding affinity for estrogen receptor (ER) alpha of MCF-7 cell cytosol incubated with 2 nM [3H]estradiol; type: cell-based
T2 sequence (P03372 whole entry): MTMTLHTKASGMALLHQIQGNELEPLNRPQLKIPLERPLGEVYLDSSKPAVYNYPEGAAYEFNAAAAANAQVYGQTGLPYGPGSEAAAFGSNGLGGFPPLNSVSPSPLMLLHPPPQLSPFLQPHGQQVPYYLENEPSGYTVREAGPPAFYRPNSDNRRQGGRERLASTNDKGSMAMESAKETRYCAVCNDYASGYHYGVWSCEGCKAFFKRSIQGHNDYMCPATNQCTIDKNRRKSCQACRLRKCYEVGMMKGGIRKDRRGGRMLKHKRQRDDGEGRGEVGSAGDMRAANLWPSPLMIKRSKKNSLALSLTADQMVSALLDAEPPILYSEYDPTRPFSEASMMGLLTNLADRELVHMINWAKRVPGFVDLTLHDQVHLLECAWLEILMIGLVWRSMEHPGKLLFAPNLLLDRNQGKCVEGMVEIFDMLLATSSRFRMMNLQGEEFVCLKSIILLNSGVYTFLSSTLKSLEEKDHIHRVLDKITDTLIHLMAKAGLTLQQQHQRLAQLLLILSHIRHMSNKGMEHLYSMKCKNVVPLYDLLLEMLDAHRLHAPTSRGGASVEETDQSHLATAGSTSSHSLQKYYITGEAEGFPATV
Procedure, shortened: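 Cytosol from MCF-7 cells, which express only the ERα isoform, incubated with 2 nM [3H]-estradiol and unlabeled ligand at eight concentrations from 10 nM to 10 µM. IC50 derived by iterative curve fitting, and Ki calculated using a Kd of 0.1 nM.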

MCF7 [6] = experiment: Tested for cytotoxicity towards MCF-7 cell line (human breast cancer); type: functional, cell-based
A549 [7] = experiment: Tested for cytotoxicity towards A549 cell line (human lung carcinoma); type: functional, cell-based
T47D [8] = experiment: Tested for cytotoxicity towards T47D cell line (human breast cancer); type: functional, cell-based
Estrogen receptor [9] = biological target: T2, Estrogen receptor; experiment: Binding affinity for estrogen receptor (ER) alpha of MCF-7 cell cytosol incubated with 2 nM [3H]estradiol; Agonist; type: cell-based
Procedure, shortened: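 ERα-only cytosol from MCF-7 cells, incubated with 2 nM [3H]-estradiol and eight concentrations (10 nM–10 µM) of unlabelled ligand. IC50 came from iterative curve fitting, and Ki was calculated using Kd 0.1 nM. Agonist status: stimulation of ERE-driven luciferase in MELN reporter cells after 8 h, with or without 1 nM 17β-estradiol; luciferase activity was the read-out.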

[10] = biological target: T1, Aryl hydrocarbon receptor; experiment: Binding affinity for aryl hydrocarbon receptor (AhR) of rabbit liver cytosol incubated with 0.2 nM [3H]-TCDD; Agonist; procedure, shortened: as §1

Row | SMILES | Concentration (MCF7 [1]) [µM] | Concentration (T47D [2]) [µM] | Concentration (A549 [3]) [µM] | Ki [4] [nM] | Ki (Estrogen receptor [5]) [nM] | Concentration (MCF7 [6]) [µM] | Concentration (A549 [7]) [µM] | Concentration (T47D [8]) [µM] | Ki (Estrogen receptor [9]) [nM] | Ki [10] [nM]
1 | COc1cccc(/C=C/c2cc(Cl)cc(Cl)c2)c1 | > 10 | > 10 | > 10 | 5.7 | > 100000 | – | – | – | – | –
2 | COc1ccc(/C=C/c2cc(F)cc(F)c2)cc1 | > 10 | > 10 | > 10 | 9.2 | > 100000 | – | – | – | – | –
3 | Fc1ccc(/C=C\c2cc(F)cc(F)c2)cc1 | > 10 | > 10 | > 10 | 63 | > 100000 | – | – | – | – | –
4 | FC(F)(F)c1ccc(/C=C\c2cc(C(F)(F)F)cc(C(F)(F)F)c2)cc1 | > 10 | > 10 | > 10 | 60 | > 100000 | – | – | – | – | –
5 | COc1ccc(/C=C\c2cc(F)cc(F)c2)cc1 | > 10 | > 10 | > 10 | 22 | > 100000 | – | – | – | – | –
6 | Clc1ccc(/C=C/c2cc(Cl)cc(Cl)c2)cc1 | > 10 | > 10 | > 10 | 1.2 | > 100000 | – | – | – | – | –
7 | COc1cccc(/C=C\c2cc(Cl)cc(Cl)c2)c1 | > 10 | > 10 | > 10 | 24 | > 100000 | – | – | – | – | –
8 | COc1cc(/C=C\c2ccc(F)cc2)cc(OC)c1 | – | – | – | 96 | > 100000 | > 10 | > 10 | > 10 | – | –
9 | COc1ccc(/C=C/c2cc(Cl)cc(Cl)c2)cc1 | > 10 | > 10 | > 10 | 1.4 | > 100000 | – | – | – | – | –
10 | CCOc1ccc(/C=C/c2cc(OC)cc(OC)c2)cc1 | – | – | – | 5 | – | < 0.1 | < 0.1 | < 0.1 | 381 | –
11 | FC(F)(F)c1cccc(/C=C\c2cc(Cl)cc(Cl)c2)c1 | > 10 | > 10 | > 10 | 19 | > 100000 | – | – | – | – | –
12 | FC(F)(F)c1ccc(/C=C/c2cc(Cl)cc(Cl)c2)cc1 | > 10 | > 10 | > 10 | – | > 100000 | – | – | – | – | 0.2
13 | CCCCOc1ccc(/C=C\c2cc(OC)cc(OC)c2)cc1 | – | – | – | 43 | > 100000 | – | – | – | – | –
14 | FC(F)(F)c1ccc(/C=C/c2cc(C(F)(F)F)cc(C(F)(F)F)c2)cc1 | > 10 | > 10 | > 10 | 2.1 | > 100000 | – | – | – | – | –
15 | FC(F)(F)c1cccc(/C=C/c2cc(Cl)cc(Cl)c2)c1 | > 10 | > 10 | > 10 | 6.8 | > 100000 | – | – | – | – | –
16 | Fc1ccc(/C=C/c2cc(F)cc(F)c2)cc1 | > 10 | > 10 | > 10 | 3.8 | > 100000 | – | – | – | – | –
17 | Clc1ccc(/C=C\c2cc(Cl)cc(Cl)c2)cc1 | – | – | – | 13 | > 100000 | < 100 | < 100 | < 100 | – | –
18 | CCOc1ccc(/C=C\c2cc(OC)cc(OC)c2)cc1 | – | – | – | 65 | – | < 0.1 | < 0.1 | < 0.1 | 136 | –
19 | Oc1ccc(/C=C/c2cc(O)cc(O)c2)cc1 [RESVERATROL] | – | – | – | – | – | – | – | – | 785 | –
20 | COc1cc(/C=C/c2ccc(F)cc2)cc(OC)c1 | – | – | – | 3.1 | > 100000 | > 10 | > 10 | > 10 | – | –
21 | COc1ccc(/C=C\c2cc(OC)cc(OC)c2)cc1 [8Z-3,4',5-TRIMETHOXYSTILBENE] | – | – | – | 75 | – | – | – | – | 132 | –
22 | COc1ccc(/C=C/c2cc(OC)cc(OC)c2)cc1 [TRISMETHOXYRESVERATROL] | – | – | – | 7.7 | – | < 100 | < 100 | < 100 | 261 | –
23 | COc1ccc(/C=C\c2cc(Cl)cc(Cl)c2)cc1 | > 10 | > 10 | > 10 | 12 | > 100000 | – | – | – | – | –
24 | CCCCOc1ccc(/C=C/c2cc(OC)cc(OC)c2)cc1 | – | – | – | 20 | > 100000 | > 10 | > 10 | > 10 | – | –
25 | FC(F)(F)c1ccc(/C=C\c2cc(Cl)cc(Cl)c2)cc1 | > 10 | > 10 | > 10 | 14 | > 100000 | – | – | – | – | –
